Reference: ChEMBL document CHEMBL1158759, “Cytotoxic bisindole alkaloids from a marine sponge Spongosorites sp” (J Nat Prod, 2005)
Converted amounts (≈) assume the structure as drawn.

What was measured:
[1] = tested on: Escherichia coli; experiment: Antibacterial activity against Escherichia coli DC2; assay type: functional
Summary of the method: (§1)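 Agar dilution on Mueller Hinton agar holding 17 serial dilutions of sample (final 25 to 0.002 µg/mL), with meropenem and imipenem as standards. Strains were pre-grown 18 h at 37 °C in Fleisch extract broth, with 10% horse serum for some strains.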

[2] = tested on: Streptococcus pyogenes; experiment: Antibacterial activity against Streptococcus pyogenes 77A; assay type: functional; summary of the method: as §1
[3] = tested on: Pseudomonas aeruginosa; experiment: Antibacterial activity against Pseudomonas aeruginosa 1771M; assay type: functional; summary of the method: as §1
[4] = tested on: Streptococcus pyogenes; experiment: Antibacterial activity against Streptococcus pyogenes 308A; assay type: functional; summary of the method: as §1
[5] = tested on: Staphylococcus aureus; experiment: Antibacterial activity against Staphylococcus aureus 285; assay type: functional; summary of the method: as §1
[6] = tested on: Klebsiella oxytoca; experiment: Antibacterial activity against Klebsiella oxytoca 1082; assay type: functional; summary of the method: as §1
[7] = tested on: Enterococcus faecium; experiment: Antibacterial activity against Streptococcus faecium MD 8b; assay type: functional; summary of the method: as §1
[8] = tested on: Staphylococcus aureus; experiment: Antibacterial activity against Staphylococcus aureus 503; assay type: functional; summary of the method: as §1
[9] = tested on: Staphylococcus aureus; experiment: Antibacterial activity against Staphylococcus aureus SG511; assay type: functional; summary of the method: as §1
[10] = tested on: HCT-15; experiment: Cytotoxicity against human HCT15 cells after 48 hrs by SRB assay; assay type: functional; conditions: HCT-15, 48 h, read-out: ED50 (the source's name)
Summary of the method: (§2)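 Cells in exponential growth were seeded at (1-2) × 10^4 per well and grown 24 h. Cells were fixed with cold TCA and stained with 0.4% SRB in 1% acetic acid. Dye was solubilized in 10 mM unbuffered Tris base and A520 read.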

[11] = tested on: SK-MEL-2; experiment: Cytotoxicity against human SK-MEL-2 cells after 48 hrs by SRB assay; assay type: functional; conditions: SK-MEL-2, 48 h, read-out: ED50 (the source's name); summary of the method: as §2
[12] = tested on: A549; experiment: Cytotoxicity against human A549 cells after 48 hrs by SRB assay; assay type: functional; conditions: A549, 48 h, read-out: ED50 (the source's name); summary of the method: as §2
[13] = tested on: SK-OV-3; experiment: Cytotoxicity against human SKOV3 cells after 48 hrs by SRB assay; assay type: functional; conditions: SK-OV-3, 48 h, read-out: ED50 (the source's name); summary of the method: as §2
[14] = tested on: XF498; experiment: Cytotoxicity against human XF498 cells after 48 hrs by SRB assay; assay type: functional; conditions: XF498, 48 h, read-out: ED50 (the source's name); summary of the method: as §2
[15] = tested on: P388; experiment: Cytotoxicity against mouse P388 cells; assay type: functional, cell-based

| SMILES | MIC [1] | MIC [2] | MIC [3] | MIC [4] | MIC [5] | MIC [6] | MIC [7] | MIC [8] | MIC [9] | EC50 [10] | EC50 [11] | EC50 [12] | EC50 [13] | EC50 [14] | IC50 [15] |
| --- | --- | --- | --- | --- | --- | --- | --- | --- | --- | --- | --- | --- | --- | --- | --- |
| C[C@@H](O)[C@H]1C(=O)N2C(C(=O)O)=C(S[C@@H]3CN[C@H](C(=O)N(C)C)C3)[C@H](C)[C@H]12 [MEROPENEM] | 0.025 µg/mL (≈ 0.0652 µM) | 0.007 µg/mL (≈ 0.0183 µM) | 0.098 µg/mL (≈ 0.256 µM) | 0.007 µg/mL (≈ 0.0183 µM) | 0.195 µg/mL (≈ 0.509 µM) | 0.049 µg/mL (≈ 0.128 µM) | 6.25 µg/mL (≈ 16.3 µM) | 0.049 µg/mL (≈ 0.128 µM) | 0.098 µg/mL (≈ 0.256 µM) | – | – | – | – | – | – |
| O=C(c1nc(-c2c[nH]c3cc(Br)ccc23)c[nH]1)c1c[nH]c2cc(O)ccc12 [BROMOTOPSENTIN] | – | – | – | – | – | – | – | – | – | > 30 µg/mL | 7.02 µg/mL (≈ 16.7 µM) | > 30 µg/mL | 28.1 µg/mL (≈ 66.8 µM) | 15 µg/mL (≈ 35.6 µM) | 7 µg/mL (≈ 16.6 µM) |
| C[C@@H](O)[C@H]1C(=O)N2C(C(=O)O)=C(SCCNC=N)C[C@H]12 [IMIPENEM ANHYDROUS] | 0.195 µg/mL (≈ 0.651 µM) | 0.004 µg/mL (≈ 0.0134 µM) | 0.098 µg/mL (≈ 0.327 µM) | 0.004 µg/mL (≈ 0.0134 µM) | 0.013 µg/mL (≈ 0.0434 µM) | 0.195 µg/mL (≈ 0.651 µM) | 0.781 µg/mL (≈ 2.61 µM) | 0.007 µg/mL (≈ 0.0234 µM) | 0.013 µg/mL (≈ 0.0434 µM) | – | – | – | – | – | – |
| COc1cccc2c1C(=O)c1c(O)c3c(c(O)c1C2=O)C[C@@](O)(C(=O)CO)C[C@@H]3O[C@H]1C[C@H](N)[C@H](O)[C@H](C)O1 [DOXORUBICIN] | – | – | – | – | – | – | – | – | – | 0.05 µg/mL (≈ 0.092 µM) | 0.01 µg/mL (≈ 0.0184 µM) | 0.01 µg/mL (≈ 0.0184 µM) | 0.03 µg/mL (≈ 0.0552 µM) | 0.01 µg/mL (≈ 0.0184 µM) | – |
| O=C(c1nc(-c2c[nH]c3ccccc23)c[nH]1)c1c[nH]c2cc(O)ccc12 [TOPSENTIN] | – | – | – | – | – | – | – | – | – | 13.3 µg/mL (≈ 38.9 µM) | > 30 µg/mL | > 30 µg/mL | > 30 µg/mL | > 30 µg/mL | 2 µg/mL (≈ 5.84 µM) |
| O=C1NC[C@@H](c2c[nH]c3cc(Br)ccc23)N[C@H]1c1c[nH]c2cc(Br)ccc12 (relative stereo) [CIS-3,4-DIHYDROHAMACANTHIN B] | 25 µg/mL (≈ 51.2 µM) | 25 µg/mL (≈ 51.2 µM) | 25 µg/mL (≈ 51.2 µM) | 12.5 µg/mL (≈ 25.6 µM) | 25 µg/mL (≈ 51.2 µM) | 25 µg/mL (≈ 51.2 µM) | > 25 µg/mL | 25 µg/mL (≈ 51.2 µM) | 12.5 µg/mL (≈ 25.6 µM) | 2.83 µg/mL (≈ 5.8 µM) | 3.85 µg/mL (≈ 7.89 µM) | 3.41 µg/mL (≈ 6.99 µM) | 3.62 µg/mL (≈ 7.42 µM) | 3.22 µg/mL (≈ 6.6 µM) | – |
